Measured values gathered from unrelated publications.
Compare with care: the assays were run in different laboratories. In brackets after ≈: the same amount, converted by molar mass.
Organism: Escherichia coli
Effect on: microbial growth

| SMILES | assay | test system | MIC |
| --- | --- | --- | --- |
| CC(C)Oc1c(NC(=O)c2ccc(NC(=O)[C@H](CC(N)=O)NC(=O)c3ccc(NC(=O)c4ccc(C#N)cc4)cc3)cc2)ccc(C(=O)N[C@@H]2CONC2=O)c1O |  | DSM1116 | > 64 µg/mL |
| CC1(C)S[C@@H]2[C@H](NC(=O)[C@H](N)c3ccccc3)C(=O)N2[C@H]1C(=O)O | broth dilution | ATCC25922 | 8 µg/mL (≈ 22.9 µM) |
| CC(C)Oc1c(NC(=O)c2ccc(NC(=O)[C@H](CC(N)=O)NC(=O)c3ccc(NC(=O)C(C)Oc4ccc(C#N)cc4)cc3)cc2)ccc(C(=O)Nc2ccc(C(=O)O)cc2)c1O (stereo partly shown) |  | DSM1116 | 0.06 µg/mL (≈ 0.0701 µM) |
| C=CCn1c(-c2ccc(Cl)cc2)nc2ccccc21 | broth dilution | ATCC25922 | 64 µg/mL (≈ 238 µM) |
| N=C(N)c1ccc(OCc2ccc3ccc(COc4ccc(C(=N)N)cc4)cc3c2)cc1 |  | BW25113 | ≥ 200 µg/mL |
| CSc1ccc(-c2nc3ccc(C)cc3[nH]2)cc1 | broth dilution | ATCC25922 | 32 µg/mL (≈ 126 µM) |
| N=C(N)c1ccccc1OCCCCCOc1ccccc1C(=N)N |  | BW25113 | > 200 µg/mL |
| Cc1ccc2nc(-c3ccc([N+](=O)[O-])cc3)n(Cc3ccccc3)c2c1 | broth dilution | ATCC25922 | 64 µg/mL (≈ 186 µM) |
| N=C(N)c1ccc(OCCCCCCCCOc2ccc(C(=N)N)cc2)cc1 |  | BW25113 | 50 µg/mL (≈ 131 µM) |
| CC(C)Oc1c(NC(=O)c2ccc(NC(=O)[C@H](CC(N)=O)NC(=O)c3ccc(NC(=O)c4ccc(C#N)cc4)cc3)cc2)ccc(C(=O)NC2CCNCC2)c1O |  | DSM1116 | > 64 µg/mL |
